Consider 15 molecules from ChEMBL document CHEMBL1799941 (J Med Chem, 2011).

The target of data set [1] is T1, Cholesteryl ester transfer protein (Homo sapiens) (UniProt P11597).
T1 sequence (whole entry): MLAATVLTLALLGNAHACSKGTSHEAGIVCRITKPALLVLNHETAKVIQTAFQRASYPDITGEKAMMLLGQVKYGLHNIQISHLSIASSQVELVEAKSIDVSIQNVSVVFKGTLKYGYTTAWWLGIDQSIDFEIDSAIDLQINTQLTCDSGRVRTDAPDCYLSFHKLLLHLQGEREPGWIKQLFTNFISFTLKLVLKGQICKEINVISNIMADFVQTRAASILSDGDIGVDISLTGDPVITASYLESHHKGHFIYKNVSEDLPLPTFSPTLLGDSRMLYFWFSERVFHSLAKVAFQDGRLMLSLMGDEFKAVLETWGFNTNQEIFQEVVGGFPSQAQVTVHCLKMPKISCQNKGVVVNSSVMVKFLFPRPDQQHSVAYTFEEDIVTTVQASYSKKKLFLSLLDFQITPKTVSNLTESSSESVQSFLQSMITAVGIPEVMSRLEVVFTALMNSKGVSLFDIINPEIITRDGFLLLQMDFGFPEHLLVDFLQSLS
Put plainly: Inhibition of human recombinant CETP-mediated cholesteryl ester transfer activity at 100 uM after 1 hr by fluorescent cholesteryl esters transfer assay relative to control.

Data set [2] has as its target T2, Cholesteryl ester transfer protein (Homo sapiens, UniProt P11597).
T2 sequence (P11597 whole entry): T1 sequence (whole entry)
Kind of data set: Inhibition of human recombinant CETP-mediated cholesteryl ester transfer activity after 1 hr by fluorescent cholesteryl esters transfer assay.

For data set [3], the system named is Mus musculus. Kind of data set: Increase in HDL-cholesterol level in C57BL/6 mouse expressing cynomolgus monkey CETP gene assessed as change in HDL-C level at 10 mg/kg, po BID measured 24 hrs after first dose. The class given is functional.
A short description of data set [4]: Volume of distribution in C57BL/6 mouse at 0.6 mg/kg, iv and 2 mg/kg, po. The class given is ADME, organism-based. The following applies: in vivo. The method, boiled down: (§1)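 Male C57BL/6 mice. IV dosing at 0.6 mg/kg, formulated in DMSO:PEG400:water (10:55:35, v/v/v). Oral dosing at 2 mg/kg, formulated in DMSO:cremophor:saline (2:4:94, v/v/v). Reported parameters were blood clearance, volume of distribution, terminal half-life, IV- and PO-normalized AUC, Cmax and Tmax in plasma after oral dosing, and oral bioavailability.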

Data set [5] has as its system Mus musculus. Kind of data set: Increase in HDL-cholesterol level in C57BL/6 mouse expressing cynomolgus monkey CETP gene assessed as change in HDL-C level at 0.3 mg/kg, po BID measured 24 hrs after first dose. The class given is functional. The method, boiled down: (§2)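 Baseline retro-orbital bleed. Oral BID dosing in DMSO/cremophor/saline (4:4:92). Euthanized 24 h after the first dose with cardiac-puncture bleed. HDL-C by enzymatic kit on pre- and post-dose samples. Change from baseline reported as mean ± SEM, 9 mice per dose.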

For data set [6], the system named is Mus musculus. Put plainly: Increase in HDL-cholesterol level in C57BL/6 mouse expressing cynomolgus monkey CETP gene assessed as change in HDL-C level at 1 mg/kg, po BID measured 24 hrs after first dose. The class given is functional. The essentials:
as §2

Data set [7] in a line: Blood clearance in C57BL/6 mouse at 0.6 mg/kg, iv and 2 mg/kg, po. The class given is ADME, organism-based. To be noted: whole blood. The method, boiled down: as §1
The subject of data set [8] is Mus musculus. Kind of data set: Dose-normalized AUC in C57BL/6 mouse at 2 mg/kg, po. More on the design: dose 2 mg/kg, route oral. It counts as ADME, organism-based. The following applies: in vivo. The essentials:
as §1

Data set [9] has as its system Mus musculus. Put plainly: Increase in HDL-cholesterol level in C57BL/6 mouse expressing cynomolgus monkey CETP gene assessed as change in HDL-C level administered orally twice daily and measured 24 hrs after first dose. The class given is functional, organism-based. The essentials: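 Pre-dose retro-orbital bleed. Dosed 10 mg/kg PO BID at 0 and 7 h in DMSO/cremophor/saline (4:4:92). Terminal cardiac-puncture bleed at 24 h. HDL-C by enzymatic kit; change from baseline, mean of 5 mice. A change of 5 mg/dL or less was generally considered not significant.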

Data set [10] relates to Mus musculus. Put plainly: Increase in HDL-cholesterol level in C57BL/6 mouse expressing cynomolgus monkey CETP gene assessed as change in HDL-C level at 3 mg/kg, po BID measured 24 hrs after first dose. It counts as functional. The method, boiled down:
as §2

Data set [11] can be described thus: Cmax in C57BL/6 mouse at 2 mg/kg, po. The class given is ADME, organism-based. Set-up: dose 2 mg/kg, route oral. The following applies: in vivo. The essentials:
as §1

In data set [12] the test system is Mus musculus. Put plainly: Terminal half life in C57BL/6 mouse at 0.6 mg/kg, iv and 2 mg/kg, po. The class given is ADME, organism-based. To be noted: in vivo. The essentials: as §1
The nature of data set [13]: Oral bioavailability in C57BL/6 mouse at 2 mg/kg. The class given is ADME, organism-based. To be noted: in vivo. The essentials:
as §1

The nature of data set [14]: Tmax in C57BL/6 mouse at 2 mg/kg, po. The class given is ADME, organism-based. More on the design: dose 2 mg/kg, route oral. The following applies: in vivo. The essentials:
as §1

Data set [15] deals with Mus musculus. Kind of data set: Dose-normalized AUC in C57BL/6 mouse at 0.6 mg/kg, iv. The class given is ADME, organism-based. To be noted: in vivo. Set-up: dose 0.6 mg/kg, route intravenous. The essentials:
as §1

The structures appear in SMILES notation. Activity calls are given as the source filed them.

Regarding `COc1cc(F)c(C(C)C)cc1-c1ccc(C(F)(F)F)cc1CN1C(=O)O[C@@H](c2cc(C(F)(F)F)cc(C(F)(F)F)c2)C1(C)C`, in data set [1], the inhibition turned out to be 21%.
Take `COc1ccc(C(C)C)cc1-c1ccc(C(F)(F)F)cc1CN1C(=O)O[C@H](c2ccccc2)[C@@H]1C`: the IC50 in data set [2] came to 39.3 nM. Also, the inhibition in data set [1] came out at 94%. In addition, the Activity in the data set on Mus musculus [3] stood at 6.3 mg/dL.
Consider `COC(=O)N(Cc1cc(C(F)(F)F)cc(C(F)(F)F)c1)Cc1cc(C(F)(F)F)ccc1-c1cc(C(C)C)c(F)cc1OC`, for which the inhibition in data set [1] is 88%. In the data set with Mus musculus [3], the Activity turned out to be 15 mg/dL.
With `COc1cc(F)c(C(C)C)cc1-c1ccc(C(F)(F)F)cc1CN1C(=O)O[C@H](c2cc(C(F)(F)F)cc(C(F)(F)F)c2)[C@@H]1C` [ANACETRAPIB], the Vd in data set [4] turned out to be 2 L/kg. Moreover, the Activity in the data set on Mus musculus [5] is 14 mg/dL; in the data set on Mus musculus [6], 16.4 mg/dL; with Mus musculus [9] it was “Dose-dependent effect”; in the data set with Mus musculus [10], 21.7 mg/dL. Also, the clearance in data set [7] is 11 mL/min/kg. Further, the AUC/dose with Mus musculus [8] was 0.356 µM·kg·h/mg; in the data set with Mus musculus [15] it was 2.4 µM·kg·h/mg. The concentration in [11] peaked (Cmax) at 280 nM. The “beta t1/2” value with Mus musculus [12] was determined as 3.6 h. In data set [13], this molecule gave a bioavailability of 15%. Moreover, the Tmax in data set [14] is 1 h.
For the molecule `COc1cc(F)c(C(C)C)cc1-c1ccc(C(F)(F)F)cc1CN1C[C@@H](c2cc(C(F)(F)F)cc(C(F)(F)F)c2)OC1=O`, the IC50 in [2] stood at 25.6 nM. Also, the inhibition in data set [1] came out at 97%. Besides, the Activity in the data set on Mus musculus [3] worked out at 6.3 mg/dL.
On to `CC[C@@H]1[C@@H](c2cc(C(F)(F)F)cc(C(F)(F)F)c2)OC(=O)N1Cc1cc(C(F)(F)F)ccc1-c1cc(C(C)C)ccc1OC` (racemic), for which, in data set [1], the inhibition stood at 49%.
Same read-out and setting: the result for `COc1ccc(C(C)C)cc1-c1ccc(C(F)(F)F)cc1CN1C(=O)O[C@H](c2cc(C(F)(F)F)cc(C(F)(F)F)c2)[C@H]1C` reads 90%.
`CC[C@H]1[C@@H](c2cc(C(F)(F)F)cc(C(F)(F)F)c2)OC(=O)N1Cc1cc(C(F)(F)F)ccc1-c1cc(C(C)C)ccc1OC` (racemic): in data set [2], the 50% inhibitory concentration (IC50) was 268 nM. Besides, in [1], the inhibition is 87%.
For `COc1cc(F)c(C(C)C)cc1-c1ccc(C(F)(F)F)cc1CN1C(=O)O[C@](C)(c2cc(C(F)(F)F)cc(C(F)(F)F)c2)[C@@H]1C`, the inhibition in [1] worked out at 46%.
As for `COc1ccc(C(C)C)cc1-c1ccc(C(F)(F)F)cc1CN1C(=O)O[C@@H](c2cc(C(F)(F)F)cc(C(F)(F)F)c2)[C@H]1C`, the inhibition in [1] turned out to be 8%.
Turning to `COc1cc(F)c(C(C)C)cc1-c1ccc(C(F)(F)F)cc1CN1C(=O)O[C@H](c2cc(C(F)(F)F)cc(C(F)(F)F)c2)C1(C)C`, the inhibition in data set [1] came out at 94%. Besides, the Activity with Mus musculus [3] is 17 mg/dL.
Consider `COc1ccc(C(C)C)cc1-c1ccc(C(F)(F)F)cc1CN1C(=O)O[C@@H](c2ccccc2)[C@H]1C`, for which the IC50 in [2] amounted to 5670 nM. The inhibition in data set [1] is 90%.
With `COc1ccc(C(C)C)cc1-c1ccc(C(F)(F)F)cc1CN1C[C@@H](c2cc(C(F)(F)F)cc(C(F)(F)F)c2)OC1=O`, the IC50 in data set [2] stood at 93 nM. Further, the inhibition in data set [1] amounted to 93%. Further, the result in the data set with Mus musculus [3] was inactive.
In the same order, the values of `COC(=O)N(Cc1cc(C(F)(F)F)cc(C(F)(F)F)c1)Cc1cc(C(F)(F)F)ccc1-c1cc(C(C)C)ccc1OC` are 126 nM, 87% and 15 mg/dL.
`COc1ccc(C(C)C)cc1-c1ccc(C(F)(F)F)cc1CN1C(=O)O[C@@H](c2cc(C(F)(F)F)cc(C(F)(F)F)c2)[C@@H]1C`: the inhibition in data set [1] was found to be 20%.

Broadly, the inhibition is how much of the control response was suppressed. As usually defined, the IC50 is the concentration that inhibits the measured activity by half. For orientation: Cmax means the peak of the concentration-time curve. For orientation: bioavailability means the share of a dose that reaches the circulation, judged against a reference dose that is usually intravenous. Broadly, the Tmax is the time from dosing to the highest level.
